The results in this text go back to ChEMBL document CHEMBL1129445 (J Med Chem, 1996).

Assay [1] can be described thus: Compound was tested for inhibition of human Lymphocyte proliferation. The IC50 values were determined by interpolation using the cubic spline determination. Format: functional. The gist of the method: (§1)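 Human PBMC are isolated on Ficoll from heparinized blood and plated at 2 × 10^5 cells/well in RPMI-1640 with 5% FCS. Cells are stimulated with PHA (10 μg/mL final) and given compound at time 0, at 4-6 concentrations between 0.001 and 20 μM (tested to 10 μM). Cultures run in quadruplicate for 72 h at 37 °C, 7% CO2, with [3H]thymidine (0.5 μCi/well) for the last 6 h. IC50 by cubic-spline interpolation of the means.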

The target in assay [2] is T1, Inosine-5'-monophosphate dehydrogenase 2 (Homo sapiens, UniProt P12268). As to the kind of experiment: Inhibition of human recombinant type II Inosine Monophosphate Dehydrogenase. at pH 8.0. The gist of the method:
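Recombinant human type II IMPDH (12.5-25 pmol) in 0.1 M Tris-HCl pH 8.0, 0.1 M KCl, 3 mM EDTA, 100 μg/mL BSA. […] IC50 fitted with a Hill equation, fractional activity = V0/[(I/IC50)^n + 1].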

Assay [3] relates to Mus musculus. As to the kind of experiment: % inhibition of Murine plaque forming cells response was measured in Mice at 6.25 mg/kg dose. It counts as functional.
For assay [4], the system named is Mus musculus. As to the kind of experiment: % inhibition of Murine plaque forming cells response was measured in Mice at 25 mg/kg dose. It counts as functional.
For assay [5], the target named is T1, Inosine-5'-monophosphate dehydrogenase 2. As to the kind of experiment: Inhibition of human recombinant inosine monophosphate dehydrogenase type II. The gist of the method:
(§2)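 Reactions are run either at pH 7.4 (0.1 M K phosphate, 0.5 M KCl, 3 mM EDTA, 10 μg/mL BSA) or at pH 8.0 (0.1 M Tris-HCl, 0.1 M KCl, 3 mM EDTA, 100 μg/mL BSA). DMSO ≤10%, compounds tested up to 100 μM. IC50 from fit of fractional activity = V0/[(I/IC50)^n + 1].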

The test system of assay [6] is Mus musculus. Kind of assay: % inhibition of Murine plaque forming cells response was measured in Mice at 12.5 mg/kg dose. Format: functional.
The species named for assay [7] is Mus musculus. As to the kind of experiment: Effective dose was measured in mice as concentration required to inhibit 50% inhibition of Murine PFC response. It counts as functional. In outline:
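Jerne plaque assay in female C3H or CD-1 mice immunized ip with SRBC on day 0, with oral daily dosing over the next 4 days. Splenic PFC per 10^6 WBC counted on day 4. ED50 read graphically from the dose-inhibition data.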

The species entered for assay [8] is Homo sapiens. As to the kind of experiment: Inhibition of human Lymphocyte proliferation. The IC50 values were determined by interpolation using cubic spline determination. Format: functional. The gist of the method:
as §1

The species entered for assay [9] is Homo sapiens. Kind of assay: Compound was tested for inhibition of human Lymphocyte proliferation. The IC50 values were determined by interpolation using the cubic spline determination at 10 uM. It counts as functional. The gist of the method: as §1
Assay [10] concerns the target T1, Inosine-5'-monophosphate dehydrogenase 2. Kind of assay: Inhibition of human recombinant type II Inosine Monophosphate Dehydrogenase at 100 uM. In outline: as §2
The subject of assay [11] is Mus musculus. As to the kind of experiment: Tested for the inhibition of murine PFC response at 50 mg/kg dose. It counts as functional.
Assay [12] has as its target T1, Inosine-5'-monophosphate dehydrogenase 2. As to the kind of experiment: Compound was tested for inhibition of human recombinant type II Inosine Monophosphate Dehydrogenase. (tested to 100 and 10 uM conc). The gist of the method:
as §2

Assay [13] has as its system Mus musculus. Kind of assay: Tested for the inhibition of murine PFC response at 12.5 mg/kg dose. Format: functional.
The test system of assay [14] is Mus musculus. Kind of assay: Tested for the inhibition of murine PFC response at 6.25 mg/kg dose. Format: functional.
The test system of assay [15] is Mus musculus. Kind of assay: Tested for the inhibition of murine PFC response at 25 mg/kg dose. It counts as functional.
The test system of assay [16] is Mus musculus. As to the kind of experiment: Tested for the inhibition of murine PFC response at 100 mg/kg dose. Format: functional.
Assay [17] is filed under the species Mus musculus. Kind of assay: Compound was tested for its % Inhibition of Murine PFC response in Mice. Format: functional.

Take `COc1c(C)c2c(c(O)c1C/C=C(\C)CCC(=O)O)C(=O)N(C)C2`: the IC50 (as a rule, the midpoint of a concentration-inhibition curve) in [1] was more than 10000 nM; in [2], more than 100000 nM.
Take `CCc1c(C)c2c(c(O)c1C/C=C(\C)CCC(=O)O)C(=O)OC2`: in the assay with Mus musculus [3], the inhibition in vivo (in general, the drop in the measured response relative to a control, in per cent) at 6.25 mg/kg came out at 25%. For the same compound, the inhibition in vivo at 25 mg/kg with Mus musculus [4] was 93%. Also, the IC50 in assay [5] came to 12.6 nM; in the assay listed under Homo sapiens [8], 57 nM. Besides, the inhibition in vivo at 12.5 mg/kg with Mus musculus [6] was determined as 73%. In the assay filed under Mus musculus [7], it took a dose of 9 mg/kg to reach the 50% effect level (ED50).
On to `CO/N=C/c1c(C)c(C)c(OC)c(C/C=C(\C)CCC(=O)O)c1O`, for which the IC50 was more than 10000 nM in the assay listed under Homo sapiens [9] and 52800 nM in [10].
`C/C(=C\Cc1c(C)c(C)c2c(c1O)C(=O)OC2)CCC(=O)O` displayed an inhibition in vivo at 50 mg/kg with Mus musculus [11] of 45%. The figures for the concentration for half-maximal inhibition (IC50) (in assay [2]; in the assay filed under Homo sapiens [8]) were 18.6 nM and 250 nM, respectively.
As for `C/C(=C\Cc1c(O)cc(C)c(C)c1C)CCC(=O)O`, the IC50 in [12] was more than 100000 nM.
In the case of `COc1c(C)c2c(c(O)c1C/C=C(\C)CCC(=O)O)C(=O)OC2` [MYCOPHENOLIC ACID], the inhibition in vivo at 12.5 mg/kg in the assay on Mus musculus [13] worked out at 20%. 50 mg/kg produced 81% inhibition in vivo with Mus musculus [11]. In the assay with Mus musculus [14], this compound came in with an inhibition in vivo at 6.25 mg/kg of 16%. In addition, the inhibition in vivo at 25 mg/kg in the assay on Mus musculus [15] amounted to 36%. Besides, the 50% effect level in the assay filed under Mus musculus [7] (ED50) was put at a dose of 33 mg/kg. This compound came in with an IC50 in the assay filed under Homo sapiens [8] of 58 nM.
For `COc1c(C)c(C)c(Cl)c(O)c1C/C=C(\C)CCC(=O)O`, the inhibition in vivo at 12.5 mg/kg in the assay with Mus musculus [13] was 0%. Moreover, the results for the IC50 (in [5]; in the assay filed under Homo sapiens [8]) were 33.5 nM and 200 nM, respectively. In addition, the inhibition in vivo at 100 mg/kg with Mus musculus [16] came out at 83%. The compound also yielded an inhibition in vivo at 25 mg/kg with Mus musculus [15] of 0%.
As for `COc1c(C)c(C)c(/C=N/O)c(O)c1C/C=C(\C)CCC(=O)O`, the IC50 in the assay listed under Homo sapiens [9] was more than 10000 nM; in [10] it was 11900 nM.
For the compound `COc1c(C/C=C(\C)CCC(=O)O)c(O)c2c(c1OC)COC2=O`, the concentration for half-maximal inhibition (IC50) is 126 nM in assay [2] and 130 nM in the assay listed under Homo sapiens [8]. Further, the Inhibition – broadly, the relative decrease from the control value, in per cent – in the assay filed under Mus musculus [17] is listed as 49%.
